From ChEMBL document CHEMBL4831479, “Discovery of Novel Thiophene-arylamide Derivatives as DprE1 Inhibitors with Potent Antimycobacterial Activities” (J Med Chem, 2021)
Values after ≈ are worked out from the molar mass of the structure shown.

How the values were obtained:
[1] = tested on: Mycobacterium tuberculosis; assay: Antitubercular activity against Mycobacterium tuberculosis H37Rv assessed as bacterial growth inhibition incubated for 7 days by microplate Alamar blue assay; assay type: functional; details: 168 h, time 7 day
How it was run: (§1)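 MABA: H37Rv or clinical isolates grown to late log phase in 7H9 with 0.2% glycerol, 0.05% Tween 80, 10% ADC; washed, filtered 8 μm, frozen. 2 × 10⁵ CFU per well with twofold compound dilutions, 37 °C; day 7 Tween 80 plus Alamar blue, 16–24 h more, fluorescence ex 530/em 590. MIC = lowest concentration giving ≥90% fluorescence reduction versus bacterium-only controls; RFP, INH, TCA1 controls.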

[2] = tested on: Mycobacterium tuberculosis; assay: Antimycobacterial activity against Mycobacterium tuberculosis H37Rv infected in mouse J774.1 cells assessed as reduction in bacterial colony forming units at 10 ug/ml incubated for 3 days (reference value: 5.52 +/- 0.18 log10CFU); assay type: functional; details: dose 10 µg/ml; time 3 day
How it was run: (§2)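 Mouse J774A.1 macrophages infected with M. tuberculosis H37Rv, treated 3 days at final 10 or 5 μg/mL; rifampicin control at 5 μg/mL. Intracellular log10 CFU counted; Δlog10 CFU = untreated minus treated. Triplicate, at least three separate experiments.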

[3] = tested on: Mycobacterium tuberculosis; assay: Antimycobacterial activity against Mycobacterium tuberculosis H37Rv infected in mouse J774.1 cells assessed as reduction in bacterial colony forming units at 5 ug/ml incubated for 3 days (reference value: 5.52 +/- 0.18 log10CFU); assay type: functional; details: dose 5 µg/ml; time 3 day; how it was run: as §2
[4] = tested on: Mycobacterium tuberculosis; assay: Antimycobacterial activity against Mycobacterium tuberculosis H37Rv infected in mouse J774.1 cells assessed as change in bacterial colony forming units at 10 ug/ml incubated for 3 days; assay type: functional; details: dose 10 µg/ml; time 3 day; how it was run: as §2
[5] = tested on: HepG2; assay: Cytotoxicity against human HepG2 cells assessed as reduction in cell viability measured after 48 hrs by MTT assay; assay type: cell-based; details: HepG2, 48 h
How it was run: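 Threefold serial dilutions gave final concentrations of 64 to 0.26 μg/mL. After 48 h at 37 °C, monolayers were washed with warm HBSS and given fresh medium plus MTT for 4 h. Absorbance was read at 492 nm. IC₅₀ is the concentration giving 50% growth inhibition versus the untreated control.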

[6] = tested on: Mycobacterium tuberculosis; assay: Antimycobacterial activity against Mycobacterium tuberculosis H37Rv infected in mouse J774.1 cells assessed as change in bacterial colony forming units at 5 ug/ml incubated for 3 days; assay type: functional; details: dose 5 µg/ml; time 3 day; how it was run: as §2
[7] = Selectivity index, ratio of IC50 for African green monkey Vero cells to MIC for antitubercular activity against Mycobacterium tuberculosis H37Rv; assay type: toxicity; details: read-out: Selectivity Index
[8] = biological target: T1, Decaprenylphosphoryl-beta-D-ribose oxidase (Mycobacterium tuberculosis (strain ATCC 25618 / H37Rv)) (UniProt P9WJF1); assay: Non-covalent inhibition of DprE1 in Mycobacterium tuberculosis H37Rv measured after 7 days by microplate Alamar blue assay; details: time 7.0 day; how it was run: as §1
T1 sequence (whole entry): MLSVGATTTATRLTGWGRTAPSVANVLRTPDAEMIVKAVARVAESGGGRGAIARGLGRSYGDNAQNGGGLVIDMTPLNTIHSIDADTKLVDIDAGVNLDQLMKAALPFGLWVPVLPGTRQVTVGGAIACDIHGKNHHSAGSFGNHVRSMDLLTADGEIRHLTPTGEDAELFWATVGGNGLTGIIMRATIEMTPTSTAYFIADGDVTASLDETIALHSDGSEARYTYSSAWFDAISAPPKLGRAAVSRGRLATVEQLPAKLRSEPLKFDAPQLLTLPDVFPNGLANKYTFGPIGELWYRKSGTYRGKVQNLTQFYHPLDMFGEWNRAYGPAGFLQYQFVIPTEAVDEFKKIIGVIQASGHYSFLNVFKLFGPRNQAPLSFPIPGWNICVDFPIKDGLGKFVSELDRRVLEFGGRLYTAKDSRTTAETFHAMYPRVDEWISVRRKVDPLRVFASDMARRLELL

[9] = Stability in mouse hepatocytes assessed as parent compound remaining at 1 uM measured after 30 mins by LC-MS/MS analysis; assay type: ADME, cell-based, Hepatocyte; details: 0.5 h
How it was run: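 Hepatocytes from male mice; metabolic stability measured as the amount of parent compound remaining. Concentrations after 30 min incubation were normalized to those at time zero.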

**Q.** With `CCNC(=O)NC(=O)c1ccsc1NC(=O)c1ccc(C(=O)N2CCCCC2)cc1` as the molecule, how does the MIC [1] read?
**A.** 0.47 µg/mL (≈ 1.1 µM)

**Q.** With `Cc1cccc(NC(=O)c2ccsc2NC(=O)c2ccc(C(=O)N3CCCCC3)cc2)n1` as the molecule, how does the MIC [1] read?
**A.** 15.5 µg/mL (≈ 34.6 µM)

**Q.** Which results are given for `COC(=O)NC(=O)c1ccsc1NC(=O)c1ccc(C(=O)N2CCCCC2)c(F)c1`?
**A.** MIC [1]: 1.94 µg/mL (≈ 4.48 µM); Activity [2]: 4.59 log10CFU; Activity [3]: 4.75 log10CFU; Activity [4]: 0.93 deltalog10CFU; IC50 [5]: > 64 µg/mL; Activity [6]: 0.77 deltalog10CFU

**Q.** For `O=C(Nc1sccc1C(=O)Nc1nccc(C(F)(F)F)n1)c1ccc(C(=O)N2CCCCC2)cc1`, which MIC [1] is on record?
**A.** > 32 µg/mL

**Q.** And the Activity [2]?
**A.** 4.54 log10CFU

**Q.** What about the selectivity ratio [7] of the same molecule?
**A.** > 320

**Q.** And the Activity [3]?
**A.** 4.59 log10CFU

**Q.** And the Activity [4]?
**A.** 0.98 deltalog10CFU

**Q.** And the Activity [6]?
**A.** 0.93 deltalog10CFU

**Q.** With `NC(=O)c1ccsc1NC(=O)c1ccc(C(=O)N2CCCCC2)cc1` as the molecule, how does the MIC [1] read?
**A.** 0.2 µg/mL (≈ 0.56 µM)

**Q.** Which MIC [1] does the source give for `CCOC(=O)NC(=O)c1ccsc1NC(=O)c1cc(C(=O)N2CCCCC2)c[nH]1` here?
**A.** 137 µg/mL (≈ 327 µM)

**Q.** Which MIC [1] does the source give for `Cc1ccnc(NC(=O)c2ccsc2NC(=O)c2ccc(C(=O)N3CCCCC3)c(F)c2)n1` here?
**A.** > 32 µg/mL

**Q.** With `Cc1ccnc(NC(=O)c2ccsc2NC(=O)c2ccc(C(=O)N3CCCCC3)cc2)n1` as the molecule, how does the MIC [1] read?
**A.** 0.03 µg/mL (≈ 0.0667 µM)

**Q.** What about the selectivity ratio [7] of the same molecule?
**A.** > 27

**Q.** Which results are given for `CCOC(=O)NC(=O)c1ccsc1NC(=O)c1ccc(C(=O)N2CCCCC2)cc1`?
**A.** MIC [8]: 0.055 µg/mL (≈ 0.128 µM); Activity [2]: 4.45 log10CFU; Activity [3]: 4.54 log10CFU; Activity [4]: 1.07 deltalog10CFU; IC50 [5]: > 64 µg/mL; Activity [6]: 0.98 deltalog10CFU

**Q.** With `CCOC(=O)NC(=O)c1ccsc1NC(=O)c1ccc(C(=O)NC2CCC(C)(C)CC2)cc1` as the molecule, how does the MIC [1] read?
**A.** 0.04 µg/mL (≈ 0.0848 µM)

**Q.** Which Activity [2] does the source give for `CCOC(=O)NC(=O)c1ccsc1NC(=O)c1nc2ccccc2s1` here?
**A.** 4.36 log10CFU

**Q.** What about the selectivity ratio [7] of the same molecule?
**A.** 66

**Q.** And the Stability [9]?
**A.** 79.8%

**Q.** What about the Activity [3] of the same molecule?
**A.** 4.91 log10CFU

**Q.** What about the Activity [4] of the same molecule?
**A.** 1.16 deltalog10CFU

**Q.** And the Activity [6]?
**A.** 0.11 deltalog10CFU

**Q.** What does the source list for `CCOC(=O)NC(=O)c1ccsc1NC(=O)c1ccc(C(=O)N2CCCCC2)s1`?
**A.** selectivity ratio [7]: > 457; IC50 [5]: > 64 µg/mL

**Q.** Which MIC [1] does the source give for `Cc1cnc(NC(=O)c2ccsc2NC(=O)c2ccc(C(=O)N3CCCCC3)cc2)s1` here?
**A.** 0.19 µg/mL (≈ 0.418 µM)

**Q.** For `CCOC(=O)NC(=O)c1ccsc1NC(=O)c1coc(C(=O)N2CCCCC2)c1`, which MIC [1] is on record?
**A.** 37 µg/mL (≈ 88.2 µM)

**Q.** With `COC(=O)NC(=O)c1ccsc1NC(=O)c1ccc(C(=O)N2CCCCC2)cc1` as the molecule, how does the MIC [8] read?
**A.** 0.12 µg/mL (≈ 0.289 µM)

**Q.** What about the MIC [1] of the same molecule?
**A.** > 32 µg/mL

**Q.** What about the Activity [2] of the same molecule?
**A.** 4.77 log10CFU

**Q.** What about the Activity [3] of the same molecule?
**A.** 5.06 log10CFU

**Q.** What about the Activity [4] of the same molecule?
**A.** 0.75 deltalog10CFU

**Q.** And the IC50 [5]?
**A.** > 64 µg/mL

**Q.** What about the Activity [6] of the same molecule?
**A.** 0.46 deltalog10CFU

**Q.** For `COC(=O)C1CCN(C(=O)c2ccsc2NC(=O)c2ccc(C(=O)N3CCCCC3)cc2)CC1`, which MIC [1] is on record?
**A.** > 32 µg/mL

**Q.** For `CCOC(=O)NC(=O)c1ccsc1NC(=O)c1ccc(C(=O)N2CCCCC2)c(F)c1`, which Activity [2] is on record?
**A.** 4.18 log10CFU

**Q.** What about the selectivity ratio [7] of the same molecule?
**A.** > 4000

**Q.** What about the Activity [3] of the same molecule?
**A.** 4.41 log10CFU

**Q.** And the Activity [4]?
**A.** 1.34 deltalog10CFU

**Q.** What about the IC50 [5] of the same molecule?
**A.** > 64 µg/mL

**Q.** What about the Activity [6] of the same molecule?
**A.** 1.11 deltalog10CFU

**Q.** For `CCCNC(=O)c1ccc(C(=O)Nc2sccc2C(=O)NC(=O)OCC)cc1`, which selectivity ratio [7] is on record?
**A.** > 320
